FXIIa inh = inhibitors of human coagulation factor XIIa; AID 800; inhibition, % at 5 µM; purified FXIIa, Boc-QGR-AMC fluorogenic substrate, 2 h; P00748; actives 0.3% (n = 220,000); in the data active = inhibition above about 40%;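 note: 0% = enzyme with no compound and 100% = blank without enzyme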
Target sequence (P00748 20-372 limits assumed): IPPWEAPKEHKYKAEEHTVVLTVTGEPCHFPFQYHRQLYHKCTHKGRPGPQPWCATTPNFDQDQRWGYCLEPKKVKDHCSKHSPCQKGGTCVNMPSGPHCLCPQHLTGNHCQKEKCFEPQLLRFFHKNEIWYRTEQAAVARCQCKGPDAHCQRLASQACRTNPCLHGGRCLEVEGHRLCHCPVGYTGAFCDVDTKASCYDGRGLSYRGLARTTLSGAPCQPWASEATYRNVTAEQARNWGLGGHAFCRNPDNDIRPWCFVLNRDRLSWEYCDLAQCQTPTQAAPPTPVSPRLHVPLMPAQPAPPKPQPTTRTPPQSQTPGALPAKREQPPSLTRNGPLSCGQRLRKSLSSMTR
Target sequence (P00748 373-615 limits assumed): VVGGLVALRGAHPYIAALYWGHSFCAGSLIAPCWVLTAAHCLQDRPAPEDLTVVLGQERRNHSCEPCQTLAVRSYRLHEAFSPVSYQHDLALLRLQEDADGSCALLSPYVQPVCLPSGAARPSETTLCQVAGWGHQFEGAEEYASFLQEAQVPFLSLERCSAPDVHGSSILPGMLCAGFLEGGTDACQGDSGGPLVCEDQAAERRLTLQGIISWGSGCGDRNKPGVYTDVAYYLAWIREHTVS
Thrombin inh = inhibitors of human thrombin. P00734. alpha-thrombin, Boc-VPR-AMC fluorogenic substrate cleavage. inhibition, % at 5 µM. actives 0.26% (n = 220,000);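 active = inhibition at or above 40%; inactive = inhibition below 40%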;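 note: 0% = enzyme with no compound and 100% = wells without enzyme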
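Material: human alpha-thrombin enzyme / Medium: pH 7.5 Tris (50 mM) with NaCl 150 mM, Tween 20 0.05% / Compound: single-point dosing at 5 µM, 0.2% DMSO / Incubation: enzyme reaction carried out at room temperature / Detection: AMC fluorescence, 355/460 nm / Read-out basis: percent inhibition scaled between no-compound controls and no-enzyme blanks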
STAT3 activator = increases IL-6 driven STAT3 reporter signal; U3A cells, IL-6 STAT3-luciferase reporter, luminescence; 100% = signal with IL-6 EC80 alone; activation (% of control), % at 5.6 µM; actives 0.91% (n = 190,000);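 active = activation above the screen-wide mean of compound activation plus 3 SD, cut at about 130% in these data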;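 note: 0% = background luminescence of wells with medium and substrate only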
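Test system: STAT3-luciferase reporter U3A cells; Detection: reporter luminescence signal; Times: 1 h compound pre-exposure, 6 h IL-6 stimulation, 37 °C; Benchmarks: IL-6-only high control; Also added: IL-6 stimulus at 33 ng/mL final.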
AHR activator = human AHR activation; AHR-responsive luciferase reporter cells, luminescence; P35869; activation, % at 5 µM; actives 2.5% (n = 320,000); in the data active = activation above about 47%;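 note: 0% = vehicle wells and 100% = reference agonist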
hK5 inh = inhibitors of human kallikrein 5. actives 0.59% (n = 210,000). inhibition, % at 5 µM. AID 873. recombinant hK5, fluorogenic AMC substrate cleavage;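 active = inhibition of 40% or more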;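 note: 0% = enzyme controls without compound and 100% = no-enzyme blanks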
FXIa inh 1536 = inhibitors of human coagulation factor XIa; P03951; purified FXIa, Boc-Glu-Ala-Arg-AMC fluorogenic substrate; inhibition, % at 5 µM; actives 0.14% (n = 220,000); AID 798;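 active = inhibition of at least 40%; inactive = inhibition below 40%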;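 note: fluorescence of freed AMC excited at 355 nm; 0% = enzyme without compound and 100% = no enzyme blank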
The depositor's hits bear a star; / = not tested or not shown. Shown are actives, neighbours in structure and some others; about 3.5% of the full set was active somewhere.

SMILES	FXIIa inh	Thrombin inh	STAT3 activator	AHR activator	hK5 inh	FXIa inh 1536
COc1ccccc1Nc1ncc(-c2cccs2)s1	13.1	0.3	156.5*	22.4	17.6	3.2
COc1ccccc1NC(=O)CCS(=O)(=O)c1ccccc1	24.4	52.2*	106.6	0.3	29.2	31.3
O=C(COC(=O)Cn1cnc2ccccc21)Nc1cc(S(=O)(=O)N2CCOCC2)ccc1Cl	16.2	0.0	/	-2.2	0.8	0.8
Cc1ccc(C)c(C(=O)COC(=O)c2ccccc2N2C(=O)C3C4CCC(C4)C3C2=O)c1 (stereo unspecified)	17.7	2.6	95.8	0.7	-10.4	3.8
COC(=O)c1ccc(NC2CC(=O)N(c3ccccc3C)C2=O)cc1 (stereo unspecified)	31.4	45.3*	106.0	-1.2	26.8	-0.8
Cc1cc(C)n(-c2nc3ccccc3nc2Nc2ccc3c(c2)OCO3)n1	12.5	2.8	103.5	76.1*	-2.6	2.9
C=CCOC(=O)C1=C[C@H](c2ccc3c(c2)OCO3)C[C@H](OCCCCO)O1	/	/	/	10.2	/	/
COc1ccc(OC)c2c1C(=O)c1ccccc1C2=O	1.5	-1.6	96.9	22.1	2.0	0.3
O=C1C(=O)N(CCN2CCCCC2)c2ccccc21	24.5	-4.0	100.0	3.4	-9.9	16.4
CCOC(=O)c1c(NC(=O)Cn2nnc3ccccc32)sc2c1CCC(C)C2 (stereo unspecified)	14.3	-11.5	91.0	62.7*	-21.3	-9.1
COc1ccc2nc(-c3ccccc3)cc(OC)c2c1	16.0	29.0	92.1	64.4*	39.1	6.7
N#C/C(=C\c1ccc(N2CCCCC2)o1)C(N)=O	18.1	-4.5	91.6	1.1	0.7	5.5
C/C(=N\NC(=O)c1cccc([N+](=O)[O-])c1)c1ccncc1	-0.2	3.2	113.2	78.3*	-12.7	-4.3
Cc1ccc(C(=O)c2coc3c2C(=O)C(=O)c2ccccc2-3)cc1	10.4	3.5	93.2	50.0*	-21.9	-2.7
Cc1ccsc1/C=N/NC(=O)c1cccs1	6.3	4.4	95.4	31.8	-4.7	-9.0
COc1ccccc1NC(=O)c1cc([N+](=O)[O-])ccc1N1CCOCC1	/	/	/	59.7*	/	/
Cc1cc(C)c(S(=O)(=O)N2CCN(c3ccc([N+](=O)[O-])c(NCC4CCCO4)c3)CC2)c(C)c1 (stereo unspecified)	18.1	22.9	101.5	0.9	40.7*	3.5
CNC(C)C#Cc1ccc2c(=O)c3c(OC)cccc3oc2c1 (stereo unspecified)	/	/	/	96.9*	/	/
COc1nc(-c2ccccc2)cc(-c2ccccc2)n1	-3.6	-0.9	95.3	63.2*	2.9	6.1
COC(=O)c1cc(C)sc1NC(=O)CSc1ncccn1	/	/	/	4.4	/	/
Cc1ccc(SC[C@H](C)CN2CC[C@H](C(C)(C)C)CCC2=O)cc1	/	/	/	1.0	/	/
O=C(O)CC(NC(=O)CC(c1ccccc1)c1ccccc1)c1cccc([N+](=O)[O-])c1 (stereo unspecified)	/	/	/	0.2	/	/
O=C(N/N=C/c1ccc([N+](=O)[O-])o1)c1cn(-c2ccccc2)nc1-c1ccc(Cl)cc1	6.8	1.3	93.0	9.0	2.6	-5.7
CC(C)(CCl)C(=O)Nc1ccc(C(F)(F)F)cc1	4.3	-1.1	91.4	-1.4	-2.6	-1.7
O=C(CSc1nc2ccccc2[nH]1)Nc1ccc(F)cc1	4.5	-9.4	82.9	-1.5	-12.5	-5.9
SMILES	FXIIa inh	Thrombin inh	STAT3 activator	AHR activator	hK5 inh	FXIa inh 1536
Nc1ccc(C(=O)Nc2nccs2)cc1	14.2	-8.0	97.1	7.7	10.1	2.4
CCOc1cc2c(C#N)c(N3CCOCC3)nc(N)c2c(N)n1	0.2	2.0	/	10.2	109.8*	-3.4
COc1cccc(C(=O)NC(=O)Nc2cc(C)[nH]n2)c1	6.7	-1.3	/	51.1*	-1.2	-1.1
CCN(CC)S(=O)(=O)c1ccc2c(c1)c(=O)c(C(=O)NCc1ccco1)cn2C	7.2	62.1*	99.0	4.1	0.2	-1.4
COc1ccc(N=C2S/C(=C\c3cc(C)n(C)c3C)C(=O)N2C)cc1	0.5	12.0	99.1	8.8	41.4*	8.1
CCN(CCNS(=O)(=O)c1ccc2c(c1)oc(=O)n2C)c1ccccc1	5.7	-4.7	110.1	5.4	42.0*	-2.2
Cn1c(=O)c(=O)n(C)c2cc(N3CCOCC3)c(NS(=O)(=O)c3ccc(Br)cc3)cc21	/	/	/	-1.5	/	/
Cc1cc(NS(=O)(=O)c2ccc(N3C(=O)C4C5C=CC(C5)C4C3=O)cc2)nc(C)n1 (stereo unspecified)	4.5	0.2	95.1	0.0	-9.8	66.8*
COc1cc(NC(=O)CN2CCN(S(=O)(=O)c3ccc(C(C)C)cc3)CC2)cc(OC)c1	26.0	10.4	111.9	4.4	40.5*	14.7
COc1cccc(NC(=O)CNc2cc(S(=O)(=O)N3CCOCC3)ccc2N2CCCC2)c1	/	/	/	1.9	/	/
O=c1[nH]nc(SCc2nnc(-c3ccc([N+](=O)[O-])cc3)o2)n1C1CCCCC1	6.2	43.9*	/	-2.9	1.3	-0.3
CC(=O)c1cc(CN2CCC(n3nccc3NC(=O)c3ccccc3)CC2)cs1	/	/	/	-1.1	/	/
Oc1[nH]c2ccccc2c1N=Nc1ccccc1	11.3	-0.2	/	46.0	2.7	5.1
COc1ccc(NC(=S)/N=C(\N)Nc2nc(C)c3ccccc3n2)cc1	6.1	-0.6	/	65.5*	0.1	0.8
Cc1cccc(Oc2nc3c(c(=O)n(C)c(=O)n3C)n2C)c1	8.1	-0.3	98.4	11.8	0.7	-2.7
C/C(=N\Nc1ccccn1)c1ccc2c(c1)OCO2	20.2	-2.6	83.9	58.9*	10.1	12.2
CC(NC(=O)c1ccc(C(C)(C)C)cc1)C(=O)O (stereo unspecified)	-13.1	3.4	104.0	1.3	-26.4	-12.2
COc1cccc(/C=C(\C#N)c2nc3ccc(C)cc3[nH]2)c1OCC(=O)O	/	/	/	31.4	/	/
Cn1c(/C(C#N)=C(\O)c2ccc([N+](=O)[O-])s2)nc2ccccc21	/	/	/	12.1	/	/
COc1ccc(C(=O)Nc2ccc3cn[nH]c3c2)c(OC)c1	0.1	/	109.4	56.1*	-3.0	-0.3
Cc1ccc(-c2c[n+](CC(=O)Nc3nc(-c4ccc(F)cc4)cs3)c3n2CCC3)cc1	26.6	21.4	96.3	9.4	49.2*	6.0
Nc1ncnc2nc(SCc3ccccc3)[nH]c12	-11.5	-7.8	100.3	20.6	6.8	-7.2
CN(N)c1nc(-c2ccccc2)cc(-c2ccccc2)n1	/	/	/	66.3*	/	/
O=C(NCCCN1CCc2ccccc2C1)Nc1ccc(Br)cc1	3.1	-2.1	110.6	60.9*	-3.7	-9.0
C[C@H](CO)N1C[C@H](C)[C@@H](CN(C)CC2CCCCC2)Oc2c(NC(=O)Cc3ccccc3)cccc2C1=O	/	/	/	-0.7	/	/
SMILES	FXIIa inh	Thrombin inh	STAT3 activator	AHR activator	hK5 inh	FXIa inh 1536
Cn1c(=N)n(CC(=O)c2ccc(Cl)c(Cl)c2)c2ccccc21	/	/	/	53.8*	/	/
Cn1cnnc1SCC(=O)NC1CC1	/	/	/	0.2	/	/
Cc1cc(NC(=S)NC(=O)C2CC2)ccc1Br	2.0	-9.2	119.2	105.6*	-4.1	-0.7
COc1cccc(-c2nc(-c3ccc(C(=O)O)cc3)no2)c1	/	/	/	6.3	/	/
Cc1ccc(NC2c3ncccc3C(=O)N2c2ccccc2C)cc1C (stereo unspecified)	13.3	4.5	97.6	11.7	46.7*	-1.4
CCOc1cc2c(C#N)c(N(CC)CC)nc(N)c2c(N)n1	/	/	/	33.8	/	/

Compound activity as filed in PubChem.
